Source: PubChem BioAssay
Unmarked numbers belong to inactive results. Inconclusive results are not listed. Activity calls are given as the source filed them.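 Rule for the calls, unless noted: active = RAM network inhibition above 8.4% in each of two replicates, 3 SD over the compound average; inconclusive = above 8.4% inhibition in only one replicate; inactive = 8.4% inhibition or less in each replicate.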

Experiments:
[1] = S. cerevisiae growth inhibition in permissive medium (OD615), pilot counter-assay for S. cerevisiae lifespan shortening project, permissive growth control (AID 705;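 active = growth inhibition above 25% in both replicates, a cutoff set 3 SD above the mean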); conditions: OD615, 24 h, at 10 µM, stronger effect = higher value
Procedure, shortened: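 System: S. cerevisiae with engineered DeaD lifespan system. Medium: SC raffinose/galactose permissive medium. Doses: single compound dose of 10 µM, 0.25% DMSO final. Schedule: 24 h exposure, 30 °C. Measured by: OD615 turbidity read. Read-out: growth inhibition.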

[2] = S. cerevisiae growth inhibition in restrictive medium, OD615, pilot screen, restrictive growth control, yeast lifespan reduction project (AID 706;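 active = growth inhibition above a set limit, 3 SD over mean compound inhibition, in both replicates, cut at about 43% in these data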;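 note: modified DeaD lifespan yeast strain shifted to restrictive glucose medium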); conditions: OD615, 48 h, at 10 µM, stronger effect = higher value
Procedure, shortened: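 Assay system – genetically modified Saccharomyces cerevisiae, DeaD replicative lifespan assay strain · Medium – CSMM-D glucose medium · Doses – 10 µM compound, 0.25% DMSO · Times – 4 h pre-incubation, 48 h exposure at 30 °C · Signal – optical density at 615 nm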

[3] = doxorubicin toxicity protection in MRP-1 cells – H69AR cells, CellTiter-Glo, duplicate, MRP-1 activator project, pilot screen (AID 807;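 active = viability increase at or above a cutoff of the median across tested compounds plus 3 SD, cut at about 8.5% in these data, passing the limit was not always enough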;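 note: compound pretreatment 18-22 h then 72 h combined with doxorubicin; 0% = doxorubicin alone and 100% = vehicle without doxorubicin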); conditions: H69AR viability with doxorubicin, CellTiter-Glo luminescence; at 10 µM; stronger effect = higher value
[4] = viability of HCT116 without oncogenic beta-catenin – human colon tumor cells, pilot screen (AID 823;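 active = cell viability at or below a set limit in both duplicate runs, the limit being the all-compound median minus 4 SD, cut at about 23% in these data, passing the limit was not always enough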;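 note: 0% = wells killed by 20 µM Hyamine and 100% = untreated DMSO cell wells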); conditions: HCT116 beta-catenin knockout viability, CellTiter-Glo, 60 h; at 10 µM; stronger effect = lower value
[5] = viability of PTEN-null HCT116 cells – cell-based, HCT116 clonal line, CellTiter-Glo, pilot screen (AID 824;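 active = viability at or below 27.92% in each of two runs, the all-compound median minus 4 SD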;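 note: 0% = 20 µM Hyamine control and 100% = vehicle cell control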); conditions: HCT116 PTEN-deleted viability, 60 h, at 10 µM, stronger effect = lower value
[6] = RAM pathway blockade in budding yeast – dse1pr::URA3 reporter, 5-FOA selection, pilot screen (AID 869;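 active = inhibition over a set limit, the all-compound mean plus 3 SD, in both replicate runs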;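 note: 0% = DMSO wells with no growth and 100% = 10 µM 1-NA-PP1 with full growth; RAM network block rescues cells from 5-FOA so hits raise OD615 growth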); conditions: S. cerevisiae dse1pr::URA3 5-FOA growth, OD615, 2 d; at 10 µM; stronger effect = higher value; strain carries analog-sensitive mutant Cbk1 kinase
[7] = RAM signaling pathway blockade in yeast – S. cerevisiae, Pdr1DBD-CYC8 efflux-inhibited sensitized strain, primary screen (AID 1298);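 note: 0% = DMSO untreated cells without growth and 100% = 10 µM 1-NA-PP1 full growth; higher means more yeast growth rescued from 5-FOA killing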; conditions: S. cerevisiae cbk1-as DSE1-URA3 strain, 5-FOA growth OD615, 2 d; at 50 µM; stronger effect = higher value

| SMILES | growth inhibition [1] | growth inhibition [2] | viability increase [3] | viability [4] | viability [5] | inhibition [6] | RAM network inhibition [7] |
| --- | --- | --- | --- | --- | --- | --- | --- |
| Cc1ccc(CCNC(=O)CS(=O)Cc2nc(-c3cccc(C)c3)oc2C)cc1 (configuration not stated) | -4.94% | 2.34% | 2.47% | 85.3% | 86.9% | 2.59% | 6.2% |
| CC1CC=C2C(C#N)=C(N)C(C#N)(C#N)C(c3cccs3)C2C1 (configuration not stated) | -11% | -6.39% | -4.25% | 85.5% | 85.7% | 2.66% | 3.84% |
| COc1ccc(Cl)cc1NC(=O)C1CSC(c2ccncc2)=N1 (configuration not stated) | 1.68% | -12.2% | -8.24% | 65.2% | 61.5% | 0.41% | 5.11% |
| CCCn1c(CN2CCCCC2CC)nc2c1c(=O)n(C)c(=O)n2C (configuration not stated) | -3.98% | -17.3% | 0.61% | 93.9% | 90.4% | 0.045% | 4.81% |
| Cc1nccn1-c1ncnc2sc3c(c12)CCCC3 | -7.46% | 0.84% | -3.49% | 95.3% | 93.5% | 1.15% | 2.86% |
| CCOC(=O)c1c(C)oc2cc(Br)c(OC(C)C(=O)OCC)cc12 (configuration not stated) | -10.4% | -5.88% | -0.93% | 85.4% | 92% | 1.76% | 0.98% |
| Cn1c(=O)[nH]c(=O)c2c1nc(N1CCCC1)n2CC(O)COc1ccccc1 (configuration not stated) | -10.3% | -7.92% | -2.57% | 100% | 102% | 2.5% | 1.94% |
| Cc1cc(C)c(S(=O)(=O)Nc2ccc(O)cc2)c(C)c1 | -9% | 3.16% | -1.56% | 91.6% | 89.2% | 1.2% | 2.25% |
| O=C(c1ccncc1)N1CCN(C(=O)c2cccc3ccccc23)CC1 | -14.8% | -7.07% | -2.73% | 101% | 93.9% | 2.16% | 2.45% |
| COc1ccc(NC2=CC(=O)CC(C)(C)C2)cc1OC | -5.52% | -8.65% | -3.58% | 96.8% | 89.2% | 0.975% | 0.37% |
| CC(=O)Nc1nonc1-c1nc2ccccc2n1Cc1nnc(C)o1 | 3.66% | 2.84% | -3.32% | 99.7% | 97.1% | 2.09% | 1.99% |
| COc1ccc(CCNC(=O)CCn2c(=O)oc3ccccc32)cc1 | -5.1% | -14% | -1.45% | 109% | 99.7% | -0.205% | 2.7% |
| Nn1c(SCc2nc3ccccc3[nH]2)nnc1-c1cccnc1 | 4.54% | 14.9% | -2.44% | 90.2% | 95.7% | 1.13% | 1.82% |
| CC1CC(C)CN(C(=O)CSc2nnc(-c3ccc(Cl)cc3)o2)C1 (configuration not stated) | -0.98% | -3.64% | 1.73% | 94.1% | 89.2% | 1.4% | 7.35% |
| Cc1ccccc1OCc1nc(-c2ccc(-n3cccc3)cc2)no1 | -22.8% | -18.9% | -0.53% | 81.3% | 84% | 2% | 5.61% |
| COc1ccc(C2CC(c3ccc(Cl)cc3Cl)Nc3nc(N)nn32)cc1OC (configuration not stated) | 0.16% | 22.6% | 6.01% | 88.2% | 85.7% | 0.4% | 1.22% |
| N#CC1=C(c2ccccc2)N=P(N2CCOCC2)(N2CCOCC2)N=C1N1CCOCC1 | -6.26% | -16.2% | 0.57% | 103% | 107% | 1.39% | 0.33% |
| CCOc1ncccc1C(=O)OCC(=O)Nc1cc(C(=O)OC)ccc1C(=O)OC | -16.9% | -12.9% | -2.69% | 90.1% | 92.4% | 2.11% | 5.66% |

| SMILES | growth inhibition [1] | growth inhibition [2] | viability increase [3] | viability [4] | viability [5] | inhibition [6] | RAM network inhibition [7] |
| --- | --- | --- | --- | --- | --- | --- | --- |
| COCCNC(=O)CN(c1cc(C(F)(F)F)ccc1Cl)S(C)(=O)=O | -2.77% | 1.25% | -0.83% | 99.9% | 97.5% | 3.02% | 0.87% |
| O=C(Nc1nnc(-c2ccco2)o1)C1CCCCC1 | -17% | -13.8% | -1.58% | 99.1% | 93.2% | 1.52% | 0.58% |
| COc1cc(C(=O)Oc2ccccc2N)cc(OC)c1OC | -19.6% | 11.3% | -2.84% | 102% | 96% | -0.31% | 1.19% |
| COc1ccc(-c2cn3c(C)c(C(=O)N4CCN(c5ccccc5F)CC4)sc3n2)cc1 | 2.91% | -0.695% | 0.81% | 78.9% | 78% | 2.13% | 18.2% (active) |
| CCN(CC)Cc1c(O)ccc2c(-c3ccccc3)cc(=O)oc12 | -5.29% | -1.64% | -1.73% | 94.3% | 94.7% | 1.23% | 1.08% |
| CCCC(=O)Nc1nc(-c2ccc3c(c2)OCCO3)cs1 | -12% | -6.14% | 2.44% | 77.9% | 83.3% | 1.37% | 0.85% |
| COc1ccc(C)c(S(=O)(=O)Nc2ccc(OCC(=O)O)cc2)c1 | 2.53% | -4.93% | -1.41% | 99% | 102% | 0.345% | -1.4% |
| COC(=O)c1sc(NC(=O)C2CCCCC2C(=O)O)c(C(=O)OC)c1C (configuration not stated) | -5.95% | 0.13% | -2.78% | 104% | 94.6% | 2.49% | 6.27% |
| CCN(CC)C(=O)c1cc2sc3ccccc3c2s1 | -11.5% | -2.27% | 0.41% | 88.1% | 95% | -0.05% | 3.43% |
| CCn1c(=O)cc(N2CCC3(CC2)OCCO3)[nH]c1=O | -15.1% | -8.98% | 0.57% | 96.8% | 93.2% | 1.01% | 1.74% |
| CCOCCCNC(=O)C(c1ccc(C)cc1)N1CCOCC1 (configuration not stated) | -11.9% | 2.48% | -3.18% | 93.2% | 102% | 1.84% | 1.62% |
| Cc1ccccc1Cn1c(CN2CCN(C(=O)c3ccco3)CC2)nc2c1c(=O)n(C)c(=O)n2C | 1.26% | -4.52% | -4.75% | 94.1% | 95.7% | 0.335% | 1.2% |
| Cn1c(C(=O)NCCN2CCN(Cc3ccccc3)CC2)cc2c(=O)n(C)c3ccccc3c21 | -0.4% | 5.33% | -6.61% | 78.5% | 79% | -0.115% | 2.19% |
| Cc1ccnc(N2C(=O)c3ccccc3C2Nc2ccccc2Cl)c1 (configuration not stated) | -15.2% | -17.5% | 2.73% | 84.9% | 92.5% | 1.49% | 12.8% |
| COc1ccc(-c2cn3c(C)c(C(=O)N4CCN(c5ccccc5)CC4)sc3n2)cc1 | -0.58% | -13.6% | -1.3% | 101% | 95.6% | 1.88% | 0.88% |
| COc1ccc(C2C(C(N)=O)=C(C)Nc3nc(-c4ccccc4)nn32)cc1OC (configuration not stated) | -4.7% | -8.15% | -1.13% | 95.3% | 95.2% | 0.78% | -0.68% |
| CN(CC(=O)N1CC=C(c2ccccc2)CC1)S(=O)(=O)c1ccc2c(c1)c(=O)n(C)c(=O)n2C | -1.64% | -12.2% | -3.46% | 94.1% | 80.3% | 0.26% | 5.04% |
| CCCCn1c(CNC(=O)C(C)(C)C)nc2ccccc21 | -11.1% | -12% | -1.15% | 98% | 98.9% | 0.25% | 5.15% |
